# Measurements collected from several papers.
# Target: Inhibitor of nuclear factor kappa-B kinase subunit epsilon (IKBKE, Homo sapiens, UniProt Q14164)
# Residues used in one study (Q14164 1-716): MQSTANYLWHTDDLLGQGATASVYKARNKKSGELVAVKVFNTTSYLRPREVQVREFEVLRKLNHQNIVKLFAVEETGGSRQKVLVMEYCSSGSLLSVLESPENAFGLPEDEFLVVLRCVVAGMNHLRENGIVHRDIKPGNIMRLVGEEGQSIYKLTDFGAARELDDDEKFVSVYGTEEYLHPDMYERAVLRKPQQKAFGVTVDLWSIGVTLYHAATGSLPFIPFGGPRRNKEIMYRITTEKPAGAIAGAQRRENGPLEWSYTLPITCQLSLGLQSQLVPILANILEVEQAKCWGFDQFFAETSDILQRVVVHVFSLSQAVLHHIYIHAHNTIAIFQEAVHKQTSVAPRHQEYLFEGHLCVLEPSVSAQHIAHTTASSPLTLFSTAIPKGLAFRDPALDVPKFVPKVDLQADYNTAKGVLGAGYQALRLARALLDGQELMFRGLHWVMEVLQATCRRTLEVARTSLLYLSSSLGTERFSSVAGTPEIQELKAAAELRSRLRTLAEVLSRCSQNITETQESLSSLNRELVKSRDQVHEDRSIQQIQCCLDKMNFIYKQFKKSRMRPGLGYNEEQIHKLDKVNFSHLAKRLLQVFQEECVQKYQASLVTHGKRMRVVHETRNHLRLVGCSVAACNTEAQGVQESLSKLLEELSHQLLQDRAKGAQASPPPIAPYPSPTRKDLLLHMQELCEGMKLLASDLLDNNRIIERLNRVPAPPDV
Compound,effect on,method,tested at,remaining binding [%]
N[C@H]1CCN(c2nccc(-c3cnn4ncccc34)n2)C1,binding,,1 µM,91
CCS(=O)(=O)c1cc2cc(C[C@@](O)(CC(C)(C)c3ccc(F)cc3C(N)=O)C(F)(F)F)[nH]c2cn1,cell-free assay,competition with immobilised ligand,1 µM,83
O=C(c1ccc(Nc2nccc(-c3cc4ccccc4s3)n2)cc1)N1CCC(N2CCCC2)CC1,binding,competition with immobilised ligand,1 µM,31
CN(C)c1nccc(-c2cnc3ncccn23)n1,binding,,1 µM,100
COc1ncc2cc3ccccc3nc2c1C#N,cell-free assay,competition with immobilised ligand,5 µM,97
CN(C)c1nccc(-c2cnn3ncccc23)n1,binding,,1 µM,89
Nc1cnc(N2CCc3cc(S(=O)(=O)Nc4c(F)cc(Cl)cc4F)cc(N4CCCC4=O)c32)nc1,cell-free assay,competition with immobilised ligand,1 µM,95
c1cncc(-c2cccc(Nc3nccc(NC4CCCCC4)n3)c2)c1,binding,competition with immobilised ligand,10 µM,41
Cc1cnc(Nc2ccc(C(=O)N3CCC(N4CCCC4)CC3)cc2)nc1-c1cc2ccccc2s1,binding,competition with immobilised ligand,1 µM,18
Cc1cc(C)c(-n2ccn3nc(-c4cccnc4)cc23)cc1NC(=O)c1cc(C#N)cc(S(F)(F)(F)(F)F)c1,cell-free assay,competition with immobilised ligand,0.1 µM,59.9
Cc1cnn2ncc(-c3ccnc(N(C)C)n3)c2c1,binding,,1 µM,96
CO[C@H]1CC[C@H](CNc2ccc(S(=O)(=O)NC(=O)c3ccc(N4CCN(CC5=C(c6ccc(Cl)cc6)CC(C)(C)CC5)CC4)cc3Oc3cnc4[nH]ccc4c3)cc2[N+](=O)[O-])CC1,cell-free assay,competition with immobilised ligand,1 µM,100
CNC(=O)[C@@H]1CC[C@@H](n2c(-c3ccc4cnccc4c3)nc3ccc(C(=O)NCc4cccc(C(N)=O)c4)cc32)C1,binding,competition with immobilised ligand,1 µM,98
CC1=C(C#N)[C@@H](c2ccc3[nH]nc(C)c3c2)C(C#N)=C(c2ccc(Cl)cc2)N1,cell-free assay,competition with immobilised ligand,1 µM,100
F[C@@H]1CCN(c2nccc(-c3cnn4ncccc34)n2)C1,binding,,1 µM,100
CNC(=O)Nc1ccc2c(c1)CC[C@@]21OC(=O)N(CC(=O)N(Cc2ccc(F)cc2)[C@@H](C)C(F)(F)F)C1=O,cell-free assay,competition with immobilised ligand,1 µM,51
C[C@H]1CCN(c2nccc(-c3cnn4ncccc34)n2)C1,binding,,1 µM,79
O=C(NCCCN1CCOCC1)c1ccc(Nc2nccc(-c3cc4ccccc4s3)n2)cc1,binding,competition with immobilised ligand,1 µM,96
Nc1ncc2c(n1)-c1c([nH]c3ccc(C#CC4CC4)cc13)CCCC2,binding,competition with immobilised ligand,1 µM,83
C=CC(=O)N1CCC(C(=O)NCC(=O)N2CCN(c3nc(-c4cnc(N)nc4C(F)F)nc(N4CCOCC4)n3)CC2)CC1,binding,competition with immobilised ligand,1 µM,71
O=C(NCC1CCOCC1)c1n[nH]cc1NC(=O)c1c(F)cccc1F,binding,competition with immobilised ligand,1 µM,81
